From ChEMBL document CHEMBL1125717, “Synthesis and biological evaluation of cyclopropyl analogues of 2-amino-5-phosphonopentanoic acid” (J Med Chem, 1991)

What was measured:
Glutamate NMDA receptor [1] = experiment: Compound was tested in vitro for N-methyl-D-aspartate glutamate receptor binding using [3H]L-glutamate; assay type: protein-complex assay
In short: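 Rat forebrain synaptic plasma membranes (male Sprague–Dawley, 30–45 days old) were pretreated with 0.04% Triton X-100 for 30 min at 37 °C and washed four times in 50 mM Tris/acetate, pH 7.4. Incubation: 10 nM [3H]-L-glutamate, membranes at 0.25–0.35 mg/mL final, 10 min at 4 °C, then filtration through PEI-treated filters. Nonspecific binding: 0.1 mM L-glutamate. IC50 by logit–log; Ki by Cheng–Prusoff. Mean ± SEM, ≥3 experiments in triplicate.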

[2] = Compound was tested in vitro for Non N-methyl-D-aspartate glutamate receptor binding using [3H]- -Kainate; design: species or system Rattus norvegicus
In short: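 Rat forebrain synaptic membranes (male Sprague–Dawley, 30–45 days old) were treated with 0.04% Triton X-100 for 30 min at 37 °C and washed in 50 mM Tris/acetate pH 7.4. Incubation used 0.5 nM [3H]kainate and graded compound concentrations, with 0.25–0.35 mg/mL membrane, for 60 min at 4 °C. Bound ligand was separated by centrifugation; 0.1 mM kainate defined nonspecific binding. IC50 was derived by logit–log and Ki by Cheng–Prusoff, from ≥3 triplicate experiments.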

Glutamate NMDA receptor [3] = experiment: Compound was tested in vitro for its inhibitory activity against N-methyl-D-aspartate glutamate receptor using [3H]MK-801; assay type: protein-complex assay
In short: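 Functional modulation assay on washed rat synaptic membranes pretreated with 0.04% v/v Triton X-100. Incubated 30 min at 25 °C with 5.0 nM [3H]MK-801, 10.0 nM L-glutamate and graded compound concentrations in 50 mM Tris/acetate, pH 7.4. Filter-bound radioactivity counted by scintillation. Nonspecific binding: 60 μM MK-801. IC50 from logit–log transformation. Mean ± SEM, ≥3 experiments in triplicate.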

[4] = Compound was tested in vitro for Non N-methyl-D-aspartate glutamate receptor binding using [3H]kainate; design: species or system Rattus norvegicus
In short: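 Triton X-100-treated (0.04%, 30 min, 37 °C), washed rat forebrain synaptic membranes (male Sprague–Dawley, 30–45 days), 0.25–0.35 mg/mL final in 50 mM Tris/acetate, pH 7.4. Incubated with 0.5 nM [3H]kainate for 60 min at 4 °C; bound ligand separated by centrifugation. Nonspecific binding: 0.1 mM kainate. IC50 by logit–log; Ki by Cheng–Prusoff. Mean ± SEM, ≥3 experiments in triplicate.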

| Structure (SMILES) | Ki (Glutamate NMDA receptor [1]) [µM] | Ki [2] [µM] | IC50 (Glutamate NMDA receptor [3]) [µM] | Ki [4] [µM] |
| --- | --- | --- | --- | --- |
| NC(CCCP(=O)(O)O)C(=O)O (centres undefined) | 0.42 | > 100 |  |  |
| N[C@@]1(C(=O)O)CC1CCP(=O)(O)O (some centres undefined) | 26.7 |  | 18.1 | > 100 |
| N[C@]1(C(=O)O)CC1CCP(=O)(O)O (some centres undefined) | 18.7 |  | 15.2 | > 100 |
| NC(C(=O)O)C1CC1CCP(=O)(O)O (centres undefined) | > 50 |  |  | > 100 |
| N[C@H](C[C@@H]1CC1P(=O)(O)O)C(=O)O (some centres undefined) | 1.6 |  | 2.7 | > 100 |
| NC(C(=O)O)C1CC1CP(=O)(O)O (stereo in doubt; 13a) | 18.9 |  | 22.6 |  |
| NC(C(=O)O)C1CC1CP(=O)(O)O (stereo in doubt; 13b) | 9.5 |  | 13.3 | > 100 |
| NC(C(=O)O)C1CC1CCCP(=O)(O)O (stereo in doubt; 33c) | 12.5 |  |  | > 100 |
| NC(C(=O)O)C1CC1CCCP(=O)(O)O (stereo in doubt; 33d) | > 50 |  |  |  |
| O=C(O)[C@@H]1C[C@H](CP(=O)(O)O)CCN1 [SELFOTEL] | 0.16 |  | 0.14 | > 100 |
